{"data": "Published values pooled from the literature", "CDK13": "Cyclin-dependent kinase 13 (CDK13, Homo sapiens, UniProt Q14004)", "CDK13 with cyclin K": "Cyclin-dependent kinase 13, with cyclin K (CDK13, Homo sapiens, UniProt Q14004)"}
{"target": "CDK13", "test": "cell-free assay, inhibitor", "conditions": "20 µM", "quantity": "remaining signal", "result": "0.1%", "Compound": "Nc1ncnc2occ(-c3ccc(NC(=O)Nc4cc(C(F)(F)F)ccc4F)cc3)c12"}
{"target": "CDK13 with cyclin K", "test": "enzyme activity, inhibitor", "conditions": "1 µM", "quantity": "inhibition", "result": "1%", "Compound": "CN1CC(Oc2cnc(C#N)cc2-c2ccn3nc(NC(=O)C4CC4)cc3c2)C1"}
{"target": "CDK13 with cyclin K", "test": "enzyme activity, inhibitor", "conditions": "1 µM", "quantity": "remaining activity", "result": "107%", "Compound": "COc1cc(Cl)c(C(=O)N[C@@H](CN[C@H]2CC[C@@H](N)CC2)Cc2ccc(C#N)cc2)cc1-c1ccc(CN[C@H](C)c2ccc(C)cc2)o1"}
{"target": "CDK13 with cyclin K", "test": "enzyme activity, inhibitor", "conditions": "1 µM", "quantity": "activity vs control", "result": "85%", "Compound": "Cc1ccc(C(=O)NCc2ccsc2)cc1C#Cc1cn(C(C)C)c2ncnc(N)c12"}
{"target": "CDK13", "test": "cell-free assay, competition with immobilised ligand", "conditions": "1 µM", "quantity": "remaining binding", "result": "100%", "Compound": "C[C@H](NC(=O)c1cnc2n1[C@](C)(Cc1ccc(C#N)cc1)C(=O)N2c1cc(Cl)c(F)c(Cl)c1)C(=O)NC1(c2ccccn2)CC1"}
{"target": "CDK13", "test": "binding", "conditions": "1 µM", "quantity": "remaining binding", "result": "58%", "Compound": "CN(C)c1nccc(-c2cnc3ncccn23)n1"}
{"target": "CDK13", "test": "cell-free assay, competition with immobilised ligand", "conditions": "1 µM", "quantity": "remaining binding", "result": "86%", "Compound": "CN([C@@H]1CCc2c(CC(=O)O)c3cc(S(C)(=O)=O)ccc3n2C1)S(=O)(=O)c1ccc(F)cc1"}
{"target": "CDK13", "test": "enzyme activity, inhibitor", "conditions": "23.5 nM", "quantity": "remaining activity", "result": "6.4%", "Compound": "Cc1ccc(C(=O)Nc2ccc(CN3CCN(C)CC3)c(C(F)(F)F)c2)cc1C#Cc1cnc2cccnn12"}
